Test results published in ChEMBL document CHEMBL5705890, “Antitumor activity of an allosteric inhibitor of centromere-associated protein-E” (Proc Natl Acad Sci U S A, 2010).

Legend:
[1] = Binding affinity to human CENP-E T183A/K184T mutant assessed as inhibition constant
[2] = target: Centromere-associated protein E (Homo sapiens, UniProt Q02224); test: Inhibition of ATPase activity of C-terminal 6-his-tagged CENP-E (2 to 340 residues)(unknown origin) expressed in Escherichia coli BL21(DE3) in presence of ATP
A673 = test: Anticancer activity against human A673 cells assessed as cell growth inhibition measured after 72 hrs by DAPI staining based analysis; type: functional
How it was run: (§1)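 Cells were seeded and, after 24 h, DNA content was read as T0. Cells were then exposed to varying drug concentrations for a further 72 h (T72). Fixed cells were DAPI-stained and DNA content measured by automated imaging. T72 values were normalized to T0. GI50 is the concentration giving 50% growth inhibition between T0 and Ymax, obtained by curve fitting.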

AGS = test: Anticancer activity against human AGS cells assessed as cell growth inhibition measured after 72 hrs by DAPI staining based analysis; type: functional; how it was run: as §1
CAL-62 = test: Anticancer activity against human CAL-62 cells assessed as cell growth inhibition measured after 72 hrs by DAPI staining based analysis; type: functional
How it was run: (§2)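 Cells were seeded, and DNA content at 24 h after seeding (T0) was read by imaging of fixed, DAPI-stained cells. Cells were then exposed to a range of drug concentrations for a further 72 h (T72) and DNA content was read again. T72 values were normalized to T0, and GI50 was taken from curve fits as the concentration giving 50% growth inhibition relative to T0 and Ymax.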

Capan-2 = test: Anticancer activity against human Capan-2 cells assessed as cell growth inhibition measured after 72 hrs by DAPI staining based analysis; type: functional
How it was run: (§3)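 Cells seeded, DAPI-stained DNA content of fixed cells read by imaging 24 h after seeding (T0), and again after a further 72 h exposure to a range of drug concentrations (T72). T72 values were normalized to T0. Curve fits gave the concentration producing 50% growth inhibition relative to T0 and Ymax (GI50).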

CESS = test: Anticancer activity against human CESS cells assessed as cell growth inhibition measured after 72 hrs by DAPI staining based analysis; type: functional; how it was run: as §2
EFM-19 = test: Anticancer activity against human EFM-19 cells assessed as cell growth inhibition measured after 72 hrs by DAPI staining based analysis; type: functional; how it was run: as §3
ES-2 = test: Anticancer activity against human ES2 cells assessed as cell growth inhibition measured after 72 hrs by DAPI staining based analysis; type: functional; how it was run: as §3
HCC 2998 = test: Anticancer activity against human HCC 2998 cells assessed as cell growth inhibition measured after 72 hrs by DAPI staining based analysis; type: functional; how it was run: as §3
HCT-15 = test: Anticancer activity against human HCT-15 cells assessed as cell growth inhibition measured after 72 hrs by DAPI staining based analysis; type: functional
HepG2 = test: Anticancer activity against human HepG2 cells assessed as cell growth inhibition measured after 72 hrs by DAPI staining based analysis; type: functional
IGROV-1 = test: Anticancer activity against human IGROV-1 cells assessed as cell growth inhibition measured after 72 hrs by DAPI staining based analysis; type: functional
J82 = test: Anticancer activity against human J82 cells assessed as cell growth inhibition measured after 72 hrs by DAPI staining based analysis; type: functional
NCI-H187 = test: Anticancer activity against human NCI-H187 cells assessed as cell growth inhibition measured after 72 hrs by DAPI staining based analysis; type: functional
NCI-H2171 = test: Anticancer activity against human NCI-H2171 cells assessed as cell growth inhibition measured after 72 hrs by DAPI staining based analysis; type: functional
NCI-H716 = test: Anticancer activity against human NCI-H716 cells assessed as cell growth inhibition measured after 72 hrs by DAPI staining based analysis; type: functional
SAOS-2 = test: Anticancer activity against human SAOS-2 cells assessed as cell growth inhibition measured after 72 hrs by DAPI staining based analysis; type: functional
SR = test: Anticancer activity against human SR cells assessed as cell growth inhibition measured after 72 hrs by DAPI staining based analysis; type: functional
SW684 = test: Anticancer activity against human SW684 cells assessed as cell growth inhibition measured after 72 hrs by DAPI staining based analysis; type: functional
THP-1 = test: Anticancer activity against human THP-1 cells assessed as cell growth inhibition measured after 72 hrs by DAPI staining based analysis; type: functional
5637 = test: Anticancer activity against human 5637 cells assessed as cell doubling measured for 72 hrs by DAPI staining based analysis; type: functional
647-V = test: Anticancer activity against human 647-V cells assessed as cell doubling measured for 72 hrs by DAPI staining based analysis; type: functional
A-375 = test: Anticancer activity against human A-375 cells assessed as cell doubling measured for 72 hrs by DAPI staining based analysis; type: functional
[3] = Anticancer activity against human BC-2 cells assessed as cell doubling measured for 72 hrs by DAPI staining based analysis; type: functional
C3A = test: Anticancer activity against human C3A cells assessed as cell doubling measured for 72 hrs by DAPI staining based analysis; type: functional
DoTc2-4510 = test: Anticancer activity against human DoTc2-4510 cells assessed as cell doubling measured for 72 hrs by DAPI staining based analysis; type: functional
DU-4475 = test: Anticancer activity against human DU-4475 cells assessed as cell doubling measured for 72 hrs by DAPI staining based analysis; type: functional
G-402 = test: Anticancer activity against human G-402 cells assessed as cell doubling measured for 72 hrs by DAPI staining based analysis; type: functional
LS-1034 = test: Anticancer activity against human LS1034 cells assessed as cell doubling measured for 72 hrs by DAPI staining based analysis; type: functional
M14 = test: Anticancer activity against human M14 cells assessed as cell doubling measured for 72 hrs by DAPI staining based analysis; type: functional
MV4-11 = test: Anticancer activity against human MV4-11 cells assessed as cell doubling measured for 72 hrs by DAPI staining based analysis; type: functional
NCI-H358 = test: Anticancer activity against human NCI-H358 cells assessed as cell doubling measured for 72 hrs by DAPI staining based analysis; type: functional
Raji = test: Anticancer activity against human Raji cells assessed as cell doubling measured for 72 hrs by DAPI staining based analysis; type: functional
RPMI-2650 = test: Anticancer activity against human RPMI-2650 cells assessed as cell doubling measured for 72 hrs by DAPI staining based analysis; type: functional
SCaBER = test: Anticancer activity against human SCaBER cells assessed as cell doubling measured for 72 hrs by DAPI staining based analysis; type: functional
[4] = Antitumor activity against human MV-522 cells in xenograft model assessed as difference between median time to endpoint time of treated versus control group at 62.5 mg/kg; type: functional
HT-29 = test: Antitumor activity against human HT-29 cells in xenograft model assessed as tumor growth delay at 125 mg/kg relative to control; type: functional
NCI-H460 = test: Antitumor activity against human NCI-H460 cells in xenograft model assessed as tumor growth delay at 62.5 mg/kg relative to control; type: functional
[5] = Antitumor activity against human MV-522 cells in xenograft model assessed as tumor growth delay at 125 mg/kg relative to control; type: functional

Sequence of Centromere-associated protein E (Q02224 whole entry, the tested form may be a part): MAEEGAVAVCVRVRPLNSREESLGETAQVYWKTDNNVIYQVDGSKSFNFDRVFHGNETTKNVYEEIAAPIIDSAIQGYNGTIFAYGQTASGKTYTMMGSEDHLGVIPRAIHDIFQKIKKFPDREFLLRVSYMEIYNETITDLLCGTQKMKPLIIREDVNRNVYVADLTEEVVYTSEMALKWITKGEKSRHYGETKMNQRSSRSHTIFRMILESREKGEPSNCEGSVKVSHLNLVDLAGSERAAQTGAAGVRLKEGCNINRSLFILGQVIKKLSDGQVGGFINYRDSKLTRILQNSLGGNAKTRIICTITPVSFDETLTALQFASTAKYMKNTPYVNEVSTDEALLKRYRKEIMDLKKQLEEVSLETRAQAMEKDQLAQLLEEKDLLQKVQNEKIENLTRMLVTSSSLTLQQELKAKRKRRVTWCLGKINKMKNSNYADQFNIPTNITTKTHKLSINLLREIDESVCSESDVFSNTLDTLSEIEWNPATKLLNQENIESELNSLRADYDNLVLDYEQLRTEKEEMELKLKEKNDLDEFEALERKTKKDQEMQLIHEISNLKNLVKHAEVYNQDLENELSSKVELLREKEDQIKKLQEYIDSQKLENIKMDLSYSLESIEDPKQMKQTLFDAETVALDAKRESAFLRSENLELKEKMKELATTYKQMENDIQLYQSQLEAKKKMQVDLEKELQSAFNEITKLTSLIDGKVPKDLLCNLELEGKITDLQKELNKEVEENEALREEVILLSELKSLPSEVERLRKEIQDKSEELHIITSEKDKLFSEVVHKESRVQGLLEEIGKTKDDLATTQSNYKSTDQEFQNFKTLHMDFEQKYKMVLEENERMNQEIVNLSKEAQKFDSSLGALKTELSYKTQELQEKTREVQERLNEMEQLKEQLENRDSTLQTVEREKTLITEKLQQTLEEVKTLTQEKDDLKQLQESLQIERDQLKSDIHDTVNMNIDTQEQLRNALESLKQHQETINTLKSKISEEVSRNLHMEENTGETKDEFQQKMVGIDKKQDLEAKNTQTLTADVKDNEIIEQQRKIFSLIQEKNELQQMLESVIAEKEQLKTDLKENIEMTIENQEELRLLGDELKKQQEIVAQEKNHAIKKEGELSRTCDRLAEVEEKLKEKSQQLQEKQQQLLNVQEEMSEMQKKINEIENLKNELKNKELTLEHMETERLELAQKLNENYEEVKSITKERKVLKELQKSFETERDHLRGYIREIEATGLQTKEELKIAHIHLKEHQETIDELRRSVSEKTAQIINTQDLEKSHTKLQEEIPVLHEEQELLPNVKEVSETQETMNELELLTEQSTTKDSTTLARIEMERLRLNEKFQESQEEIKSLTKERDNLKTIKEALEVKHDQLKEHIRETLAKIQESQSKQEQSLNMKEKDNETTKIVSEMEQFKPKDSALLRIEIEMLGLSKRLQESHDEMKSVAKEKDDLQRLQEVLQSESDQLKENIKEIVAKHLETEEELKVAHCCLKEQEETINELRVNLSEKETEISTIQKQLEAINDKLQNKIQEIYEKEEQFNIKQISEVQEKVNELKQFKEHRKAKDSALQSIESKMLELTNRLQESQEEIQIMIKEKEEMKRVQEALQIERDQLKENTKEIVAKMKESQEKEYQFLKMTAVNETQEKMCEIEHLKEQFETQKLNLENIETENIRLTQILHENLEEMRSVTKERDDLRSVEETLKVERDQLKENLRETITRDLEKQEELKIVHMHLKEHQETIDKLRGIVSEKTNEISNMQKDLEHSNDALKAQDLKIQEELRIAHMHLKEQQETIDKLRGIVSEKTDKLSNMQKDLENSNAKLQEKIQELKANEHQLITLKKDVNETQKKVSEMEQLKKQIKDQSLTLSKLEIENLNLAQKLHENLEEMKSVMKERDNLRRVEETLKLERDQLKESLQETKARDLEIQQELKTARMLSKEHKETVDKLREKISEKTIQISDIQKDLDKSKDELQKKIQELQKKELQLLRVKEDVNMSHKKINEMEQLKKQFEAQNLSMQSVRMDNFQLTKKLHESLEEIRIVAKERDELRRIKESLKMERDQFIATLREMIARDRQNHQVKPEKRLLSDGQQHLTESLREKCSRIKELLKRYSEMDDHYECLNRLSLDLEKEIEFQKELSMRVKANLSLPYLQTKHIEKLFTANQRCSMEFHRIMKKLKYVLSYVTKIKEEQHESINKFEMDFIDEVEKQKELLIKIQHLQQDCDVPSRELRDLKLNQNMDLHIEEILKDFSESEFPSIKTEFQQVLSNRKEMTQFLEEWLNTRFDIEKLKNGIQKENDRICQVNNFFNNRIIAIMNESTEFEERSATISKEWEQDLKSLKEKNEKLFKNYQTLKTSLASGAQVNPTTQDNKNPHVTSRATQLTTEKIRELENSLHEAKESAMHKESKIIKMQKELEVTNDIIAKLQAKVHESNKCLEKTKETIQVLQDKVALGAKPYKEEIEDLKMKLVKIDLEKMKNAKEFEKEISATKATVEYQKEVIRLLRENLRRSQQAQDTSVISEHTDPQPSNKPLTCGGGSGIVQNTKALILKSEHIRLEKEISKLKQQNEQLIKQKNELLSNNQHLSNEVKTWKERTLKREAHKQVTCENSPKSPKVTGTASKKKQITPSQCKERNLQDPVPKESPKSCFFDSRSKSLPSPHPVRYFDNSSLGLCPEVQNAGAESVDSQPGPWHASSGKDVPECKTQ

## CC(C)Oc1ccc(C(=O)N[C@H](CNC(=O)CN(C)C)Cc2ccc(-c3cn4cccc([C@H](C)O)c4n3)cc2)cc1Cl [GSK-923295A]
[1]
  Ki: 11 nM
[2]
  IC50: 2080 nM
A673
  GI50: 23 nM
AGS
  GI50: 29 nM
CAL-62
  GI50: 30 nM
Capan-2
  GI50: 119 nM
CESS
  GI50: 19 nM
EFM-19
  GI50: 28 nM
ES-2
  GI50: 30 nM
HCC 2998
  GI50: 29 nM
HCT-15
  GI50: 151 nM
HepG2
  GI50: 31 nM
IGROV-1
  GI50: 31 nM
J82
  GI50: 114 nM
NCI-H187
  GI50: 68 nM
NCI-H2171
  GI50: 24 nM
NCI-H716
  GI50: 174 nM
SAOS-2
  GI50: 41 nM
SR
  GI50: 29 nM
SW684
  GI50: 5020 nM
THP-1
  GI50: 12 nM
5637
  Activity: 1.43
647-V
  Activity: 2.72
A-375
  Activity: 3.04
[3]
  Activity: 1.94
C3A
  Activity: 2.23
DoTc2-4510
  Activity: 2.17
DU-4475
  Activity: 2.05
G-402
  Activity: 1.76
LS-1034
  Activity: 1.73
M14
  Activity: 2.27
MV4-11
  Activity: 1.79
NCI-H358
  Activity: 2.07
Raji
  Activity: 3.26
RPMI-2650
  Activity: 3
SCaBER
  Activity: 2.86
[4]
  Time: 12.5 days
HT-29
  Activity: 39%
NCI-H460
  Activity: 87%
[5]
  Activity: 104%
